The record followed here is ChEMBL document CHEMBL2331120, “Evidence for the analgesic activity of resveratrol in acute models of nociception in mice” (2013).

Calls of active or inactive are those of the source.

Assay [1] relates to Mus musculus. Kind of assay: Antinociceptive activity in Swiss mouse assessed as inhibition of capsaicin-induced spontaneous nociception at 50 mg/kg, po. In kind it is functional. In outline:
(§1)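 Swiss mice (30 to 35 g) acclimatized in observation chambers, then dosed orally 30 min before intraplantar capsaicin (1.6 μg in 20 μL, right hindpaw). Time spent licking the injected paw scored over 5 min. Saline controls on the same schedule. n = 8 per group. Percent inhibition taken as the mean of individual experiments.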

The test system of assay [2] is Mus musculus. Kind of assay: Antinociceptive activity in Swiss mouse assessed as inhibition of glutamate-induced increase of c-Fos expression in L3-L6 spinal segments at 100 mg/kg, po by immunohistochemistry analysis. In kind it is functional, organism-based. More on the design: dose 100 mg/kg. The method in brief: (§2)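 Swiss mice dosed 100 mg/kg po 30 min before ipl glutamate (10 μmol per paw). Spinal cord and brain excised 60 min later and formalin-fixed. Sections immunostained with rabbit anti-c-Fos (1:1000) overnight at room temperature, then biotinylated secondary, ABC and nickel-enhanced DAB. Positive area per field quantified. Four animals per group.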

The test system of assay [3] is Mus musculus. The assay is described as follows: Antinociceptive activity in Swiss mouse assessed as inhibition of capsaicin-induced increase of COX2 expression in brain cortex at 100 mg/kg, po by Western blotting. The format is functional, organism-based. Further details: dose 100 mg/kg. The method in brief: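 Mice dosed 100 mg/kg po or given saline, then capsaicin 1.6 μg/paw ipl. Cortex homogenized in hypotonic HEPES buffer with protease inhibitors plus Nonidet P-40. 20 μg protein run on 10% SDS-PAGE. Blot probed 12 h with anti-COX-2 (1:250), then HRP secondary. Bands by chemiluminescence and densitometry, normalized to β-actin. Four animals per group.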
(Immunoblotting shows a protein as a band on a membrane.)

Assay [4] has as its system Mus musculus. Kind of assay: Antinociceptive activity in Swiss mouse assessed as inhibition of capsaicin-induced increase of COX2 expression in L3-L6 spinal segments and cerebral cortex at 100 mg/kg, po by immunohistochemistry analysis. In kind it is functional, organism-based. Further details: dose 100 mg/kg. The method in brief: (§3)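 Swiss mice, 30 to 35 g, dosed 100 mg/kg po 30 min before ipl capsaicin (1.6 μg in 20 μL per paw). Spinal cord and brain taken 60 min later and fixed in buffered formalin. Sections stained with rabbit anti-c-Fos or anti-COX-2 (1:1000) overnight at room temperature, then biotinylated secondary, ABC and nickel-enhanced DAB. Read-out is positive area per field. Four animals per group.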

Assay [5] concerns Mus musculus. The assay is described as follows: Antinociceptive activity in Swiss mouse assessed as inhibition of glutamate-induced increase of c-Fos expression in brain cortex at 100 mg/kg, po by immunohistochemistry analysis. In kind it is functional, organism-based. More on the design: dose 100 mg/kg. In outline: as §2
Assay [6] has as its system Mus musculus. Kind of assay: Antinociceptive activity in Swiss mouse assessed as inhibition of capsaicin-induced increase of c-Fos expression in brain cortex at 100 mg/kg, po by immunohistochemistry analysis. The format is functional, organism-based. Further details: dose 100 mg/kg. In outline:
as §3

Assay [7] deals with Mus musculus. The assay is described as follows: Antinociceptive activity in Swiss mouse assessed as inhibition of capsaicin-induced increase of c-Fos expression in L3-L6 spinal segments at 100 mg/kg, po by immunohistochemistry analysis. Further details: dose 100 mg/kg. In kind it is functional, organism-based. The method in brief: as §3
Assay [8] deals with Mus musculus. The assay is described as follows: Antinociceptive activity in Swiss mouse assessed as inhibition of capsaicin-induced biting behavior at 300 ug/site, administered intrathecally. In kind it is functional, organism-based. The method in brief:
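Swiss mice, 30 to 35 g. Given 300 μg/site it, in 5 μL, co-injected with capsaicin (6.4 μg in 5 μL) into the subdural space at L5−L6. Biting is scored as single head movements directed at the flanks or hind limbs that contact the snout. Controls got saline. Eight animals per group.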

Assay [9] relates to Mus musculus. The assay is described as follows: Antinociceptive activity in Swiss mouse assessed as inhibition of glutamate-induced biting behavior at 300 ug/site, administered intrathecally. In kind it is functional. In outline:
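Glutamate (30 μg in 5 μL) injected intrathecally into the subdural space at L5–L6, co-injected with compound (300 μg in 5 μL, it). Biting was scored, defined as a head movement toward the flanks or hind limbs ending in snout contact. Saline controls. Eight mice per group.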

Assay [10] relates to Mus musculus. Kind of assay: Antinociceptive activity in Swiss mouse assessed as inhibition of glutamate-induced spontaneous nociception at 300 ug/site, icv. The format is functional, organism-based. The method in brief: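 Dosed icv at 300 μg/site in 5 μL, 10 min before glutamate (10 μmol/paw, ipl). Licking of the injected paw timed for 15 min in Swiss mice, against saline controls. Eight animals per group.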

For assay [11], the system named is Mus musculus. The assay is described as follows: Antinociceptive activity in Swiss mouse assessed as inhibition of capsaicin-induced spontaneous nociception at 300 ug/site, icv. The format is functional. In outline:
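Intracerebroventricular injection (300 μg/site in 5 μL) 10 min before capsaicin (1.6 μg in 20 μL) into the right hindpaw plantar surface of Swiss mice. Paw-licking time (s) measured over 5 min against saline controls. n = 8. Inhibition calculated as the mean of per-experiment values.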

Assay [12] deals with Mus musculus. Kind of assay: Antinociceptive activity in Swiss mouse assessed as inhibition of glutamate-induced spontaneous nociception at 300 ug/site, administered as intrathecally. In kind it is functional, organism-based. In outline: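 Given intrathecally at 300 μg/site in 5 μL, 10 min before ipl glutamate (10 μmol per paw, in 20 μL) in Swiss mice. Paw-licking time recorded over 15 min. Saline controls. Eight animals per group.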

Assay [13] concerns Mus musculus. The assay is described as follows: Antinociceptive activity in Swiss mouse assessed as inhibition of capsaicin-induced spontaneous nociception at 600 ug/site, administered as intrathecally. In kind it is functional. In outline: (§4)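 Mice given intrathecal dose in 5 μL 10 min before intraplantar capsaicin (1.6 μg/paw, 20 μL). Time spent licking the paw recorded for 5 min. Saline-treated controls. Eight animals per group. Percent inhibition averaged across individual experiments.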

For assay [14], the system named is Mus musculus. Kind of assay: Antinociceptive activity in Swiss mouse assessed as inhibition of capsaicin-induced spontaneous nociception at 300 ug/site, administered as intrathecally. The format is functional. In outline: as §4
In assay [15] the test system is Mus musculus. The assay is described as follows: Antinociceptive activity in Swiss mouse assessed as inhibition of capsaicin-induced spontaneous nociception at 150 ug/site, administered as intrathecally. In kind it is functional. In outline:
as §4

Assay [16] has as its system Mus musculus. Kind of assay: Antinociceptive activity in Swiss mouse assessed as inhibition of capsaicin-induced spontaneous nociception at 200 ug/site, administered as intraplantarly. In kind it is functional, organism-based. The method in brief:
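Given 200 μg/paw intraplantar, co-injected with capsaicin (1.6 μg in 20 μL) into the right hindpaw of Swiss mice. Time spent licking the injected paw recorded over 5 min. Saline controls. Eight animals per group.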

The subject of assay [17] is Mus musculus. The assay is described as follows: Antinociceptive activity in Swiss mouse assessed as inhibition of glutamate-induced spontaneous nociception at 200 ug/site, administered as intraplantarly. The format is functional. The method in brief:
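Compound co-injected intraplantarly (200 μg/paw) with glutamate (10 μmol/paw, 20 μL) into the right hindpaw of Swiss mice. Licking of the injected paw timed over 15 min. Saline controls. n = 8 per group.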

Assay [18] relates to Mus musculus. Kind of assay: Antinociceptive activity in Swiss mouse assessed as inhibition of glutamate-induced spontaneous nociception at 100 mg/kg, po. In kind it is functional. The method in brief: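 Oral pretreatment 30 min before intraplantar glutamate (10 μmol/paw, 20 μL) into the right hindpaw. Mice observed individually for 15 min for time spent licking the injected paw. Saline controls. Eight animals per group. Percent inhibition taken as the mean of individual experiments.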

Assay [19] relates to Mus musculus. The assay is described as follows: Antinociceptive activity in Swiss mouse assessed as inhibition of capsaicin-induced spontaneous nociception at 100 mg/kg, po. The format is functional. In outline: as §1
Assay [20] has as its system Mus musculus. Kind of assay: Antinociceptive activity in Swiss mouse assessed as inhibition of glutamate-induced increase of COX2 expression in spinal cord and cortex brain section at 100 mg/kg, po.

Consider `Oc1ccc(/C=C/c2cc(O)cc(O)c2)cc1` [RESVERATROL], for which the inhibition in vivo (as a rule, the change of the read-out against control, counted positive when it falls) at 50 mg/kg in the assay with Mus musculus [1] worked out at 29%. Besides, the inhibition result with Mus musculus [2], with Mus musculus [5], with Mus musculus [6], in the assay on Mus musculus [8], in the assay on Mus musculus [10] and in the assay with Mus musculus [12] was “inactive” throughout. For the same molecule, the inhibition entry in the assay with Mus musculus [16] and in the assay on Mus musculus [20] was “inactive” each time. For the same molecule, the inhibition result in the assay with Mus musculus [3], with Mus musculus [4] and in the assay on Mus musculus [7] was “Active” each time. For the same molecule, the “inhibition (INH)” value is 74% with Mus musculus [9]; 87% in the assay with Mus musculus [11]; 36% in the assay on Mus musculus [13]; 44% in the assay with Mus musculus [14]; 33% with Mus musculus [15]; 33% in the assay with Mus musculus [17]. Also, the values for the inhibition in vivo at 100 mg/kg in the assay on Mus musculus [18] and with Mus musculus [19] were 39% and 36%, respectively.
